Laboratory results reported in ChEMBL document CHEMBL4041534, “Treatment of Sepsis Pathogenesis with High Mobility Group Box Protein 1-Regulating Anti-inflammatory Agents” (J Med Chem, 2017).
Changes are numbered by the printed parent chain. Converted amounts (≈) assume the structure as drawn. Each block holds one compound with its values, some of them ahead of it. The source made the active and inactive calls. No cut-off for these calls is given here.

Columns and labels:
[1] = target: T1, High mobility group protein B1 (Mus musculus) (UniProt P63158); assay: Inhibition of HMGB1 translocation from nucleus to cytosol in LPS-stimulated mouse RAW264.7 cells assessed as inhibition of NO release at 10 uM measured after 24 hrs by Griess assay relative to control
T1 sequence (whole entry): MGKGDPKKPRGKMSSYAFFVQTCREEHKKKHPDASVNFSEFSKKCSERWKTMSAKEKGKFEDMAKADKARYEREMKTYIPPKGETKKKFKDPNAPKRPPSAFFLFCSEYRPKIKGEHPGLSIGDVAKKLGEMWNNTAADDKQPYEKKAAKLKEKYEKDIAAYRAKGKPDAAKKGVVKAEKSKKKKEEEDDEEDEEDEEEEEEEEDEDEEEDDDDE
Outline: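 Raw264.7 cells, seeded 1 day earlier, were moved to serum-free DMEM and exposed to 100 ng/mL LPS with 10 μM compound for 24 h. Supernatant NO was measured with Griess reagent (sulfanilamide/N-(1-naphthyl)ethylenediamine/phosphoric acid) at room temperature, absorbance 548 nm. Inhibition was set against LPS+DMSO wells, blank-corrected, with four control wells. At least three independent experiments.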

[2] = Cytotoxicity against mouse RAW264.7 cells assessed as cell viability at 10 uM in presence of LPS measured after 24 hrs by WST assay relative to control; type: cell-based; conditions: read-out: Activity
Outline: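 Raw264.7 cells, seeded 1 day earlier, were washed into serum-free DMEM and given 100 ng/mL LPS plus compound (10 μM) for 24 h. After the supernatant was removed, wells were refilled with 10% FBS DMEM and WST reagent was added for 20 min at 37 °C. Absorbance was read at 450 nm, and viability is relative to vehicle. At least three independent experiments.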

[3] = target: T1, High mobility group protein B1 (Mus musculus); assay: Inhibition of HMGB1 translocation from nucleus to cytosol in LPS-stimulated mouse RAW264.7 cells assessed as inhibition of TNF-alpha production at 10 uM measured after 4 hrs by ELISA relative to control
Outline: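 Raw264.7 cells in serum-free DMEM were treated with 100 ng/mL LPS and 10 μM compound (final). After 4 h, medium was diluted in 1% BSA/PBS and secreted TNF-α was quantified by ELISA against a standard curve of TNF-α protein. Inhibition is relative to control. At least three independent experiments.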

[4] = target: T1, High mobility group protein B1 (Mus musculus); assay: Inhibition of HMGB1 nuclear translocation in LPS-stimulated mouse RAW264.7 cells at 20 uM pretreated for 1 hr followed by LPS-induction measured after 2 hrs by Hoechst 33342/TRITC staining based immunofluorescence microscopic method
Outline: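 Raw264.7 cells on chambered coverglass were pretreated with 20 μM compound for 1 h, then given 500 ng/mL LPS for 2 h. Cells were fixed in 4% paraformaldehyde, permeabilized with methanol at −20 °C, blocked with 2% BSA, and stained with anti-HMGB1 plus TRITC secondary and Hoechst 33342. Imaged by deconvolution fluorescence microscopy. At least three independent experiments.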

[5] = target: T1, High mobility group protein B1 (Mus musculus); assay: Inhibition of HMGB1 nuclear translocation in LPS-stimulated mouse RAW264.7 cells assessed as inhibition of IL-6 production at 10 uM pretreated for 1 hr followed by LPS-induction by Western blot analysis
Outline: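 Raw264.7 cells were pretreated with 10 μM compound for 1 h, then given 100 ng/mL LPS. IL-6 released into the culture medium was detected by Western blot with ECL chemiluminescence, DMSO as control. At least three independent experiments.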

[6] = system: RAW264.7; assay: Cytotoxicity against mouse RAW264.7 cells assessed as reduction in cell viability at >10 uM in presence of LPS measured after 24 hrs by WST assay; type: cell-based; conditions: raw264.7, 24 h
[7] = Equilibrium aqueous solubility of the compound by microsol method; type: physicochemical
Outline: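 Equilibrium aqueous solubility by the μsol method. Mean ± SD, n = 3.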

[8] = Stability in mouse liver microsomes assessed as compound remaining preincubated for 5 mins followed by NADPH addition measured after 30 mins LC/MS/MS method; type: ADME, microsome; conditions: read-out: Stability
Outline: (§1)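 Compounds were incubated with human or mouse liver microsomes in 100 mM potassium phosphate, pH 7.4, at 37 °C for 5 min. NADPH regenerating solution was added, and the reaction was stopped at 30 min with ice-cold acetonitrile containing imipramine internal standard. Percent remaining was measured by LC/MS/MS. Mean ± SD, n = 3.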

[9] = system: Mus musculus; assay: Anti-inflammatory activity in C57BL/6(B6) mouse model of CLP-induced sepsis assessed as decrease in serum IL-6 level at 10 mg/kg, ip administered daily for 9 days starting from 1 hr prior to CLP-induction by ELISA; type: functional, organism-based
[10] = system: Mus musculus; assay: Anti-inflammatory activity in C57BL/6(B6) mouse model of CLP-induced sepsis assessed as increase in survival rate at 10 mg/kg, ip administered daily for 9 days starting from 1 hr prior to CLP-induction; type: functional, organism-based
Outline: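 C57BL/6 mice from a specific pathogen-free facility underwent CLP. The cecum was ligated below the ileocecal valve 5.0 mm from the tip, punctured once with a 20-gauge needle and a little stool extruded, then the abdomen was closed. Mice received 10 mg/kg ip daily for 9 days and survival was followed against vehicle-treated mice.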

[11] = system: Mus musculus; assay: Anti-inflammatory activity in C57BL/6(B6) mouse model of CLP-induced sepsis assessed as survival rate at 10 mg/kg, ip administered daily for 21 days starting from 1 hr prior to CLP-induction (reference value: 10 %); type: functional
[12] = Stability in human liver microsomes assessed as compound remaining preincubated for 5 mins followed by NADPH addition measured after 30 mins LC/MS/MS method; type: ADME, microsome; conditions: read-out: Stability; outline: as §1
[13] = target: MAP kinase p38 (Mus musculus) (UniProt P47811+O08911+Q9WUI1+Q9Z1B7); assay: Inhibition of MAPK p38 phosphorylation at Thr180/Tyr182 resdiues in LPS-stimulated mouse RAW264.7 cells at 20 uM pretreated followed by LPS-induction by Western blot analysis
Outline: (§2)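 Raw264.7 cells were pretreated with 20 μM compound, then stimulated with 100 ng/mL LPS, with DMSO as control. Lysates in RIPA buffer with protease and phosphatase inhibitors were normalized by BCA and run on SDS-PAGE/Western blot for phospho-p38, JNK and ERK, with GAPDH as loading control. Detection by ECL, and band intensities were quantified. At least three independent experiments.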

[14] = species on record: Mus musculus; assay: Inhibition of JNK phosphorylation at Thr183/Tyr185 resdiues in LPS-stimulated mouse RAW264.7 cells at 20 uM pretreated followed by LPS-induction by Western blot analysis; outline: as §2
[15] = system: Mus musculus; assay: Anti-inflammatory activity in C57BL/6(B6) mouse model of CLP-induced sepsis assessed as decrease in serum IL-6 level at 10 mg/kg, ip administered daily for 21 days starting from 1 hr prior to CLP-induction by ELISA; type: functional, organism-based
Outline: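 Serum IL-6 measured by sandwich ELISA. Blood was taken from CLP-induced C57BL/6 mice 24 h after surgery. Plates coated with anti-IL-6 mAb overnight at 4 °C and blocked with 1% BSA/PBS; serum incubated overnight at 4 °C. Detection used biotinylated anti-IL-6 and streptavidin-HRP, TMB development and absorbance at 450 nm. Run in triplicate, three independent repeats.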

[16] = species on record: Mus musculus; assay: Inhibition of NF-kappaB p65 nuclear translocation in LPS-stimulated mouse RAW264.7 cells at 20 uM pretreated followed by LPS-induction by Hoechst 33342/TRITC staining based immunofluorescence microscopic method
Outline: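 NF-κB p65 immunofluorescence in Raw264.7 cells pretreated with 20 μM compound, then stimulated with 500 ng/mL LPS. Fixation was 4% paraformaldehyde, methanol permeabilization at −20 °C, and BSA blocking. Cells were stained with anti-p65 plus TRITC secondary and Hoechst 33342 nuclear stain, then imaged by deconvolution microscopy. At least three independent experiments.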

[17] = target: T2, High mobility group protein B1 (Homo sapiens) (UniProt P09429); assay: Inhibition of ICM-BP binding to recombinant human HMGB1 assessed as reduction in Cy5-azide incorporation pretreated for 60 mins followed by ICM-BP addition for 20 mins and subsequent UV light irradiation for 5 mins by fluorescence assay
T2 sequence (whole entry): T1 sequence (whole entry) with D189E, E202D
Outline: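 Purified HMGB1 (1 μg in water) was pretreated with competitor for 60 min, with DMSO held at 0.8% final. ICM-BP (5 μM) was then added for 20 min, followed by 365 nm UV for 5 min on ice. Cy5-azide was attached by click reaction, then samples were run on 12.5% SDS-PAGE and in-gel fluorescence scanned. Competitor was dosed in a graded series.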

[18] = species on record: Mus musculus; assay: Inhibition of ERK phosphorylation in LPS-stimulated mouse RAW264.7 cells at 20 uM pretreated followed by LPS-induction by Western blot analysis; outline: as §2

inhibition [1]: 52%
SMILES: CNc1ccc2c(c1)OC(C)(C)C1=CCn3c(=O)n(-c4ccccc4)c(=O)n3C12 (stereo not drawn)

inhibition [3]: 44% | inhibition [1]: 89%
SMILES: COc1ccc(-n2c(=O)n3n(c2=O)C2C(=CC3)C(C)(C)Oc3cc(O)ccc32)cc1 (stereo not drawn)
viability at 24 h, 10 µM [2]: 127%

inhibition [1]: 55%
SMILES: COc1ccc2c(c1)C1C(=CCn3c(=O)n(-c4ccccc4)c(=O)n31)C(C)(C)O2 (stereo not drawn)

inhibition [1]: 26%
SMILES: COc1ccc2c(c1O)OC(C)(C)C1=CCn3c(=O)n(-c4ccccc4)c(=O)n3C12 (stereo not drawn)

inhibition [1]: 44%
SMILES: COc1cc2c(cc1OC)C1C(=CCn3c(=O)n(-c4ccccc4)c(=O)n31)C(C)(C)O2 (stereo not drawn)

inhibition [1]: 44%
SMILES: COc1ccc2c(c1)OC(C)(C)C1=CCn3c(=O)n(-c4ccccc4)c(=O)n3C12 (stereo not drawn)

inhibition [1]: 79%
SMILES: CC1(C)Oc2cc(F)ccc2C2C1=CCn1c(=O)n(-c3ccccc3)c(=O)n12 (stereo not drawn)

The next lines start with the compound.

SMILES: CC1(C)Oc2cc(O)ccc2C2C1=CCn1c(=O)n(Cc3ccccc3)c(=O)n12 (stereo not drawn)
inhibition [1]: 70% | viability at 24 h, 10 µM [2]: 106%

SMILES: CC1(C)Oc2cc(O)ccc2C2C1=CCn1c(=O)n(-c3ccccc3I)c(=O)n12 (stereo not drawn)
inhibition [1]: 48% | viability at 24 h, 10 µM [2]: 109%

SMILES: Cc1ccc(-n2c(=O)n3n(c2=O)C2C(=CC3)C(C)(C)Oc3cc(O)ccc32)cc1 (stereo not drawn)
inhibition [4]: Active | inhibition [3]: 45% | inhibition [1]: 94% | viability at 24 h, 10 µM [2]: 130% | inhibition [5]: Active

SMILES: CCCCc1ccc(-n2c(=O)n3n(c2=O)C2C(=CC3)C(C)(C)Oc3cc(O)ccc32)cc1 (stereo not drawn)
inhibition [1]: 99% | Activity [6]: Toxic | viability at 24 h, 10 µM [2]: 50%

SMILES: CC1(C)Oc2cc(O)ccc2C2C1=CCn1c(=O)n(-c3ccccc3)c(=O)n12 (stereo not drawn)
solubility thermodynamic [7]: 23.5 µg/mL (≈ 62.3 µM) | remaining at 0.5 h [8]: 0.41% | inhibition [4]: Active | inhibition [3]: 43% | Activity [9]: Active | Activity [10]: Active | survival at 10 mg/kg [11]: 45% | inhibition [1]: 87% | remaining at 0.5 h [12]: 0.82% | viability at 24 h, 10 µM [2]: 105% | inhibition [13]: Active | inhibition [14]: Active | Activity [15]: Active | inhibition [16]: Active | inhibition [17]: Dose-dependent effect | inhibition [5]: Active | inhibition [18]: Active
